Bioassay records: PubChem, several laboratories
The list is not random: actives were taken first. Their share in the collection is about 4.1%.
KCNK3 inh – human KCNK3 channel inhibition, primary screen. CHO-KCNK3 thallium flux, FluxOR fluorescence; stronger effect = lower value. B-score at 10 µM. 340,000 compounds, 0.84% hits. AID 602410;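 active = B-score under library mean minus 4 SD, starting fluorescence ratio at most library mean plus 5 SD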;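 also: more negative B-score means stronger inhibition of thallium flux through KCNK3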
Target sequence (O14649 whole entry, looked up): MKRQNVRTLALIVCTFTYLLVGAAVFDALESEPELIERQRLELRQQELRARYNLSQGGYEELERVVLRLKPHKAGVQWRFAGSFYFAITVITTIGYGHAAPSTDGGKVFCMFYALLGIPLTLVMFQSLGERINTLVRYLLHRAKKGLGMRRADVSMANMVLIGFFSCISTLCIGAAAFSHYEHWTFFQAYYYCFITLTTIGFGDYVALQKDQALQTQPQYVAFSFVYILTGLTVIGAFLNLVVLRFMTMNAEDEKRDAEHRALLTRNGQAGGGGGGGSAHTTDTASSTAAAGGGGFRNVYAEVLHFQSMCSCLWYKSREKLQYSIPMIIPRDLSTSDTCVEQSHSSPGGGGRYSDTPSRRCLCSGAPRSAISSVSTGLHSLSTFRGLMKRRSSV
KCNQ1 pot – human KCNQ1 channel potentiation or activation | P51787 | CHO-K1 KCNQ1, thallium flux FluxOR fluorescence; stronger effect = higher value | B-score at 10 µM | 310,000 compounds, 0.35% hits | AID 2648;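 active = fluorescence ratio B-score, a plate-corrected score, at least three library SD, with initial intensity B-score within 5 SD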
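assay system = CHO-K1 cells stably expressing KCNQ1 | medium = assay buffer, equal DMSO in all wells | timing = 37 °C overnight plating, 90-min dark dye load, 20-min compound pretreatment | measured by = kinetic FluxOR thallium fluorescence, 10-s 1-Hz baseline, 110-s post-stimulus read | measure = fluorescence change relative to baseline, converted to B score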
hERG rescue – shields human hERG channel from block by proarrhythmic agents. Q12809. CHO-hERG, FluxOR thallium flux, dofetilide IC70 present. activation (rescue from dofetilide block), less the hit threshold, % at 10 µM. 310,000 compounds, 0.51% hits;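 active = activation above the mean of controls blocked by dofetilide plus 5 SD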;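 also: thallium influx through hERG after potassium depolarization seen as dye fluorescence rise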
KCNQ1 inh – human KCNQ1 channel inhibition; AID 2642; 310,000 compounds, 1.3% hits; B-score at 10 µM; CHO-K1 KCNQ1, FluxOR thallium flux fluorescence; stronger effect = higher value;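 active = compounds whose thallium flux B-score, printed positive for inhibition, exceeds three library SD while starting fluorescence stays within three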;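 also: channel opened by potassium depolarization with thallium stimulus after 20 min compound exposure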
KCNK9 inh – human KCNK9 channel inhibition; B-score at 10 µM; 310,000 compounds, 1.2% hits; Q9NPC2; AID 488922; HEK293 KCNK9, FluxOR thallium flux fluorescence; stronger effect = lower value;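 active = ratio B-score over 3 SD below the library mean, with starting fluorescence within 5 SD of its mean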;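 also: negative B-score means less thallium flux so channel inhibition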
KCC2 mod – modulators of human KCC2 chloride dependent transport | Q9H2X9 | KCC2 cells, thallium flux FluoZin-2 fluorescence | B-score of Tl+ flux slope (higher = more flux/activation; lower = inhibition) at 10 µM | 190,000 compounds, 2.2% hits | AID 1456;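 active = thallium flux slope and its plate-corrected score both differing from the plate sample mean at a set confidence after two filtering rounds, in either direction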;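 also: slope of fluorescence scaled to starting intensity during 10 to 20 s after thallium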
An asterisk follows results filed as active; i = inactive; x = no result given.

SMILES	KCNK3 inh	KCNQ1 pot	hERG rescue	KCNQ1 inh	KCNK9 inh	KCC2 mod
O=C(Nc1ccccc1C(=O)O)c1cccc(NC(=O)c2ccco2)c1	i	i	5.3*	i	i	x
CCC1Oc2ccccc2N(CC(=O)NCCN2CCCC2)C1=O (stereo not given)	i	i	-6	i	i	x
NC(=O)CSc1nnc(-c2cccs2)n1Cc1ccco1	i	i	-9	i	i	-1.3
CC(CC12CC3CC(CC(C3)C1)C2)NCc1ccccc1O (stereo not given)	i	i	-13	6*	i	x
FC(F)Oc1ccc(C2N=C(c3ccccc3)NO2)cc1 (stereo not given)	i	i	-3	i	i	x
Cc1nc(CNS(=O)(=O)c2cccc(F)c2)cs1	i	i	-3	i	i	0.61
O=C(COc1ccccc1)Nc1nnc(-c2ccc(Cl)cc2)o1	i	i	-4	i	i	x
CCCCC(c1nnnn1CC1CCCO1)N1CCN(c2cccc(C)c2C)CC1 (stereo not given)	i	i	-11	i	-7.5*	-1
COCCN(C(=O)COC(=O)c1ccccc1NCc1ccco1)c1c(N)n(Cc2ccccc2)c(=O)[nH]c1=O	i	i	-11	i	i	x
COc1cc(OC)cc(C(=O)NCCS(=O)(=O)N2CCN(Cc3ccccc3)CC2)c1	i	i	-11	i	i	x
Cc1nn(Cc2ccccc2Cl)c2sc(C(=O)Nc3ccccc3N3CCOCC3)cc12	i	i	-7	6*	i	-0.17
Cc1cc(OCC(=O)NNC(=S)NC(=O)c2ccc(Br)o2)ccc1Cl	i	33*	-10	i	i	x
CC(C)(C)n1nnnc1C(c1cc2cc3c(cc2[nH]c1=O)OCCO3)N1CCSCC1 (stereo not given)	i	22*	9.2*	i	i	0.38
COCCCn1c(=NC(=O)c2ccccc2)c(C#N)cc2c(=O)n3cccc(C)c3nc21	i	i	-25	i	i	-0.25
Cc1ccc(C(=O)OCC(=O)Nc2sc3c(c2C#N)CCCC3)cc1NC(=O)c1ccco1	i	19*	-4	i	i	x
O=[N+]([O-])c1cc([N+](=O)[O-])c(Oc2cccc(Cl)c2Cl)cc1NN1CCCCC1	i	i	-6	i	i	x
O=c1c(C(c2ccccc2)c2c(O)sc3ccccc3c2=O)c(O)sc2ccccc12	i	i	-9	i	-8.2*	21*
Cc1cccc(CN2C(=O)/C(=C\c3ccc(C(=O)NCCN4CCOCC4)cc3)Sc3ccccc32)c1	i	i	-25	8*	i	x
Cc1ccccc1Oc1cc(NC(=O)Cn2cnc([N+](=O)[O-])c2)cc([N+](=O)[O-])c1	i	i	-8	i	i	0.39
CCOC(=O)c1c(C)cccc1OCC(N)=O	i	i	6.2*	i	i	-1.2
Cc1nc2ccc(NC(=O)c3cccs3)cc2c(=O)n1Cc1ccc(Cl)cc1	i	i	-2	i	-7.9*	x
COC(=O)c1ccccc1NC(=O)c1ccc2c(c1)OCCCO2	i	i	-6	i	-6.8*	x
CC(C)N(C(=O)[C@H]1C[C@H](CC(=O)NCC23CC4CC(CC(C4)C2)C3)C(=O)N2CCc3c([nH]c4cc(CCC(=O)N(C)C)ccc34)[C@]12C)C(C)C	i	x	x	x	x	x
CCC(=O)Oc1c(S(=O)(=O)c2ccc(C)cc2)c(C)nn1C(C)(C)C	i	x	x	x	x	1.7
COc1ccc(NC(=O)c2ccccc2NS(=O)(=O)c2ccc(C)cc2)c([N+](=O)[O-])c1	i	i	-10	i	i	-2.5
SMILES	KCNK3 inh	KCNQ1 pot	hERG rescue	KCNQ1 inh	KCNK9 inh	KCC2 mod
CC(C)(C)c1ccc(-c2nnc(SCCC#N)n2C2CCCC2)cc1	i	i	-18	6*	i	-1.3
COc1ccccc1C(CC(=O)Nc1ccc(Cl)cc1)c1ccc(OC(C)C)cc1 (stereo not given)	i	i	-6	i	i	-1.1
COc1ccc(O[C@@H]2O[C@H](COC(C)=O)[C@@H](OC(C)=O)[C@H](OC(C)=O)[C@H]2NC(C)=O)cc1	i	i	-2	i	i	2.2
CCN(CC)C(=O)c1sc(NC(=O)c2ccoc2C)c(C(=O)OC)c1C	i	i	-7	i	i	8.4*
COc1cccc(C(=O)Nc2ccc(C)cc2)c1	i	i	-14	i	i	x
C/C(=N\Nc1nc(N2CCCCCC2)nc(N2CCCCCC2)n1)c1ccccc1	i	i	-13	14*	i	0.73
N=c1ncn(Cc2ccccc2)c2nc(SCCOc3ccccc3)[nH]c12	i	9*	-5	i	i	1.4
